The full list was thinned out, with hits kept by preference.
IDH1 R132H inh: inhibitors of human IDH1 R132H | inhibition, % at 10 µM | O75874 | actives 0.18% (n = 70,000) | IDH1 R132H reductase, diaphorase/resazurin fluorescence, 60 min; in the data active = inhibition above about 34%; inconclusive = no clear call, values can overlap the other calls; inactive = below about 11%
GASC1 inh: KDM4C (human) demethylase inhibition | GST-KDM4C 2-372, H3K9me3 peptide, LANCE TR-FRET | inhibition, % at 12.5 µM | actives 0.15% (n = 96,000) | AID 720574;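 active = mean replicate inhibition above about 25%, with at least 55% of replicates also reaching it, limit read from the data, passing the limit was not always enough; inconclusive = only one of those two conditions met; inactive = neither condition met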
Target sequence (Q9H3R0 2-372 limits assumed): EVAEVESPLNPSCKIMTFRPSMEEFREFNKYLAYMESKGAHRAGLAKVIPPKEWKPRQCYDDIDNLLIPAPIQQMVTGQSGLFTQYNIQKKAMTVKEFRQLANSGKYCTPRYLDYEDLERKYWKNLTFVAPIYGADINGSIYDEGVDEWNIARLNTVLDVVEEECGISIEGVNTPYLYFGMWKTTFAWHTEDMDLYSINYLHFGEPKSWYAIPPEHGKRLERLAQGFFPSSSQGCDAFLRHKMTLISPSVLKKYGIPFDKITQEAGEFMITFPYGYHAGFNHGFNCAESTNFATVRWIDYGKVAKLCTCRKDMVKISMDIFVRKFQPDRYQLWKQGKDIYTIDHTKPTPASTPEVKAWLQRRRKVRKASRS
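Test system: N-terminal GST-fused human GASC-1 (KDM4C) fragment, residues 2-372; quantity: GASC-1 enzyme at 10 nM final in reaction; dosing: single dose; schedule: 30 min demethylation and 1 h detection at room temperature; signal: LANCE TR-FRET, excitation 340 nm, emissions 618 and 671 nm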
T cruzi growth-1: blocks T. cruzi growth in NIH3T3 culture; T. cruzi beta-gal in NIH3T3, GalScreen luminescence, 90 h; actives 5.9% (n = 77,000); AID 624255; inhibition, % at 8.34 µM;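 active = mean inhibition above about 93%, with at least 55% of replicates each passing it, limit read from the data, passing the limit was not always enough; inconclusive = only one of those two conditions holds; inactive = neither condition holds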
T cruzi growth-2: Trypanosoma cruzi proliferation inhibition; inhibition, % at 8.35 µM; shares compounds with T cruzi growth-1; AID 651739; T. cruzi beta-gal in NIH3T3, GalScreen luminescence, 90 h; actives 72% (n = 5,600);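 active = mean replicate inhibition above about 95% and at least 55% of replicates individually reaching it, limit read from the data; inconclusive = only one of the two criteria is met; inactive = neither criterion is met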
T cruzi growth-3: blocks T. cruzi growth in NIH3T3 host cells; shares compounds with T cruzi growth-1; T. cruzi beta-gal in NIH3T3, GalScreen luminescence, 90 h; inhibition, % at 2.09 µM; actives 21% (n = 5,600); AID 651740;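 active = mean inhibition above about 95%, with at least 55% of replicates also reaching it, limit read from the data; inconclusive = meets just one of the two conditions; inactive = meets neither condition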
3T3 cytotox: kills mouse NIH/3T3 fibroblasts | NIH/3T3 viability, CellTiter-Glo ATP luminescence, 90 h | shares compounds with T cruzi growth-1 | cytotoxicity (signal decrease), % at 8.35 µM | actives 14% (n = 5,600);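 active = mean signal decrease across replicates above about 35% based on untreated-well scatter, with enough replicates individually passing, limit read from the data; inconclusive = no rule stated though some were filed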
NIH3T3 tox 2: NIH/3T3 (mouse) viability loss. shares compounds with T cruzi growth-1. AID 651744. actives 56% (n = 5,600). inhibition, % at 24.9 µM. NIH/3T3 viability, CellTiter-Glo ATP luminescence, 90 h;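 active = mean loss of cell viability signal at or above a set limit, and enough replicates individually reaching it; inconclusive = meets only the mean limit or only the replicate share; inactive = meets neither condition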
Numbers stand for hits; n = inactive; u = inconclusive; x = not tested or not shown.

SMILES	IDH1 R132H inh	GASC1 inh	T cruzi growth-1	T cruzi growth-2	T cruzi growth-3	3T3 cytotox	NIH3T3 tox 2
C[C@]1(O)CC[C@@H]2C(C(=O)O)=CO[C@@H](O[C@@H]3O[C@H](COC(=O)/C=C/c4ccc(O)c(O)c4)[C@@H](O)[C@H](O)[C@H]3O)[C@@H]21	n	x	x	x	x	x	x
CC(=O)OCC/C(=C\CC1(O)C(C)CCC2C(C)(C)CCCC21C)COC(C)=O (configuration not stated)	n	x	x	x	x	x	x
CC(=O)Nc1ccc2c(c1)C(=O)N(C)[C@H]1CC[C@@H](CC(=O)NCC3CC3)O[C@@H]1CO2	x	n	n	x	x	x	x
C[C@@H]1CN([C@@H](C)CO)S(=O)(=O)c2ccc(-c3ccncc3)cc2O[C@H]1CN(C)C(=O)Nc1ccc(C(F)(F)F)cc1	n	n	n	x	x	x	x
CO[C@@H](CN(C)C(=O)Nc1ccc(Cl)cc1)[C@H](C)CN(Cc1ccccc1Cl)[C@H](C)CO	n	n	n	x	x	x	x
CN(C)CC(=O)N1[C@@H]2c3ccc(-c4ccc(F)cc4)c(=O)n3C[C@@H]2[C@@H](CO)[C@@H]1C(=O)NC1CCCC1	x	n	101	n	n	n	n
NC(=O)/C(=C/c1ccc2c(c1)OCO2)NC(=O)c1ccc(Br)cc1	n	x	x	x	x	x	x
Cc1cccc(-c2ccc([C@H]3[C@@H](CO)N4CCCCN(S(=O)(=O)c5cccc(C)c5)C[C@H]34)cc2)c1	x	n	100.3	n	105.6	49.8	103.4
CC(C)CC#Cc1ccc2c(c1)O[C@H](CN(C)C(=O)c1ccncc1)[C@H](C)CN([C@@H](C)CO)S2(=O)=O	n	n	n	x	x	x	x
COCc1nc2ccccc2n1CCOc1ccc(Br)cc1	n	x	x	x	x	x	x
C[C@H]1CN([C@@H](C)CO)S(=O)(=O)c2ccc(C#Cc3ccc(F)cc3)cc2O[C@@H]1CN(C)S(=O)(=O)c1cn(C)cn1	n	x	122	103	101	46	49
C[C@@H]1CN([C@@H](C)CO)S(=O)(=O)c2ccc(C#Cc3cccc(F)c3)cc2O[C@H]1CN(C)C(=O)NC1CCCCC1	n	n	x	x	x	x	x
Cc1ccc(S(=O)(=O)N(C)C[C@H]2OCCCC[C@H](C)Oc3ccc(NS(=O)(=O)c4ccc(Cl)cc4)cc3C(=O)N([C@@H](C)CO)C[C@H]2C)cc1	n	n	u	103.9	107.6	n	n
C[C@@H]1CCCCO[C@H](CN(C)S(=O)(=O)c2ccc(F)cc2)[C@H](C)CN([C@H](C)CO)C(=O)c2cc(NC(=O)C3CCCCC3)ccc2O1	n	n	u	111.9	n	n	n
COc1ccc(OC)c2c(C)cc(Cl)nc12	n	x	x	x	x	x	x
CCc1csc(N2[C@@H](C#N)[C@H](c3ccc(-c4ccc(F)cc4)cc3)[C@@H]2CO)n1	x	n	105.5	101.7	n	n	n
C[C@@H]1CCCCO[C@H](CN(C)Cc2ccc(C(F)(F)F)cc2)[C@@H](C)CN([C@H](C)CO)C(=O)c2cc(NC(=O)c3ccncc3)ccc2O1	n	n	n	x	x	x	x
Cc1nc(SCC(=O)Nc2ccc([N+](=O)[O-])cc2)[nH]c(=O)c1C	n	x	x	x	x	x	x
Cc1c(/C=C2\SC(=Nc3ccccc3)N(C3CCCC3)C2=O)c2ccccc2n1CC(N)=O	n	x	x	x	x	x	x
C[C@@H]1CN([C@H](C)CO)C(=O)c2cc(NC(=O)Nc3cccc4ccccc34)ccc2O[C@@H](C)CCCCO[C@@H]1CN(C)Cc1ccc(C(F)(F)F)cc1	x	n	u	102	108	n	n
COc1ccccc1NC(=O)C1=C(C)Nc2ncnn2C1c1ccccc1OCc1ccccc1 (configuration not stated)	n	x	x	x	x	x	x
N[C@H]1CC[C@H](CCn2cc(C3CCCCC3)nn2)O[C@@H]1CO	n	n	n	x	x	x	x
COc1ccccc1-c1ccc([C@H]2[C@@H](CO)N(C(=O)c3cccc(F)c3)[C@H]2C#N)cc1	n	n	n	x	x	x	x
C[C@@H]1CCCCO[C@@H](CN(C)Cc2ccccc2)[C@@H](C)CN([C@@H](C)CO)C(=O)c2cc(NC(=O)Nc3cccc4ccccc34)ccc2O1	n	n	115	107	109	n	n
NC(=O)CSc1nc2ccccc2n1CC(=O)N1CCCCC1	n	x	x	x	x	x	x
SMILES	IDH1 R132H inh	GASC1 inh	T cruzi growth-1	T cruzi growth-2	T cruzi growth-3	3T3 cytotox	NIH3T3 tox 2
O=C(CNS(=O)(=O)c1cc(Cl)ccc1Cl)Nc1ccc(Oc2ccccc2)cc1	n	x	x	x	x	x	x
N#Cc1cccc(-c2ccc([C@H]3[C@@H](CO)N4CCCCN(Cc5ccccc5F)C[C@@H]34)cc2)c1	x	n	99	104	n	n	97
C[C@@H]1CN([C@@H](C)CO)S(=O)(=O)c2ccc(-c3cccc(C#N)c3)cc2O[C@H]1CN(C)C(=O)Nc1ccccc1F	x	n	n	x	x	x	x
COc1ccc(CN(C)C[C@H]2Oc3ccc(NC(=O)Nc4ccc5c(c4)OCO5)cc3CC(=O)N([C@@H](C)CO)C[C@@H]2C)cc1	n	n	n	x	x	x	x
Cc1ccccc1S(=O)(=O)N1CC[C@@H]2[C@H]1c1cc(-c3ccccc3)ccc1N(C)[C@H]2CO	x	n	98	107	115	n	103
COc1ccc(NC(=O)c2ccccc2NC(=O)COc2cccc([N+](=O)[O-])c2)cc1	n	x	x	x	x	x	x
COc1ccc(S(=O)(=O)Nc2ccc3c(c2)C(=O)N([C@@H](C)CO)C[C@H](C)[C@H](CN(C)S(=O)(=O)c2ccc(F)cc2)OCCCC[C@H](C)O3)cc1	x	n	n	x	x	x	x
C[C@H](CO)N1C[C@H](C)[C@@H](CN(C)C(=O)Nc2cccc(F)c2)OCc2cn(nn2)CCCC1=O	x	n	u	109	n	n	n
CSc1scc(N)c1S(=O)(=O)C(C)C	n	x	x	x	x	x	x
O=C(CC1CC1)Nc1ccc2c(c1)[C@@H]1C[C@@H](CC(=O)N3CCCCC3)O[C@@H](CO)[C@@H]1O2	n	n	104.3	n	n	n	n
Cc1ccc(-c2csc3ncnc(SCC(=O)c4ccc(F)cc4)c23)cc1	n	x	x	x	x	x	x
C[C@@H]1CN([C@H](C)CO)C(=O)c2cc(N(C)C)ccc2O[C@@H]1CN(C)Cc1ccc(C(=O)Nc2ccccc2N)cc1	x	x	103.1	n	n	73.9	93.6
Cc1cccc(C)c1OCC(=O)Nc1sc(C)c(C)c1C(N)=O	n	x	x	x	x	x	x
COc1ccc(C(=O)N(Cc2nc(-c3ccc(Cl)cc3)no2)C(C)C)cc1[N+](=O)[O-]	n	x	x	x	x	x	x
C[C@H](CO)N1C[C@H](C)[C@H](CN(C)Cc2ccc3c(c2)OCO3)Oc2ccc(NC(=O)Nc3cccc4ccccc34)cc2C1=O	n	n	105.4	u	103.6	n	66.8
C/C=C/c1ccc2c(c1)O[C@H](CN(C)S(=O)(=O)c1ccccc1)[C@H](C)CN([C@@H](C)CO)S2(=O)=O	n	n	107	97	n	n	35

Bioassay records from PubChem.
